# Measurements collected from several papers.
# Lines come from different studies, so protocols differ.
# Target: Ephrin type-A receptor 4 (EPHA4, Homo sapiens, UniProt P54764)
SMILES,observed,mode,technique,concentration,measurement,result
CCN(CC)CCNC(=O)c1c(C)[nH]c(/C=C2\C(=O)Nc3ccc(F)cc32)c1C,enzyme activity,inhibitor,,10 µM,inhibition,46%
O=C(Nc1cnn(-c2csc(C(=O)NC3COC3)c2)c1)Nc1ccccc1Cl,enzyme activity,inhibitor,,5 µM,remaining activity,100%
O=C(NCc1ncc(C(F)(F)F)cc1Cl)c1ccc2c(c1)C1(CCS(=O)(=O)CC1)[C@@H](C1CC1)N2S(=O)(=O)c1ccc(F)cc1,cell-free assay,,competition with immobilised ligand,1 µM,remaining binding,97%
CN1CC(Oc2cnc(C#N)cc2-c2ccn3nc(NC(=O)C4CC4)cc3c2)C1,enzyme activity,inhibitor,,1 µM,inhibition,11%
O=C(NCCCC1CCCCC1)c1ccc(CNC(=O)c2cnn(-c3ccccc3)c2C(F)(F)F)cc1,cell-free assay,,competition with immobilised ligand,0.1 µM,remaining binding,70%
COc1cc(/C=C/C(=O)CC(=O)/C=C/c2ccc(O)c(OC)c2)ccc1O,enzyme activity,inhibitor,,1 µM,activity vs control,118%
COc1ccc2cc(OCC3(C(=O)O)CN(C(=O)c4ccc(F)cc4)C3)ccc2c1,cell-free assay,,competition with immobilised ligand,1 µM,remaining binding,100%
CCCOc1ccc(OC)c(F)c1C(=O)c1ccc(C(=O)N[C@@H]2CNC[C@H]2NC(=O)c2ccc3[nH]ncc3c2)cc1,enzyme activity,inhibitor,,10 µM,remaining activity,82%
O=C1Nc2ccc(Cl)cc2C1=Cc1cc(Cl)c(O)c(Cl)c1,cell-free assay,,,0.5 µM,remaining signal,93.1%
Oc1cccc(-c2nc(N3CCOCC3)c3oc4ncccc4c3n2)c1,enzyme activity,inhibitor,,10 µM,remaining activity,103%
N#CCCc1ccc2c(c1)-c1[nH]c3ccc([N+](=O)[O-])cc3c1CC(=O)N2,cell-free assay,,,0.5 µM,remaining signal,85.2%
Cc1ccc(C(=O)NCc2ccsc2)cc1C#Cc1cn(C(C)C)c2ncnc(N)c12,enzyme activity,inhibitor,,1 µM,activity vs control,6%
Cc1nc(N2CC[C@@H](O)C2)ncc1-c1cc(C(F)(F)F)cc2[nH]ncc12,cell-free assay,,competition with immobilised ligand,1 µM,remaining binding,100%
COc1cc2ncnc(Nc3ccc(Oc4ccccc4)c(C)c3C)c2cc1OC,enzyme activity,inhibitor,,1 µM,inhibition,10%
Cc1ccc(C(=O)Nc2ccc(CN3CCN(C)CC3)c(C(F)(F)F)c2)cc1C#Cc1cnc2cccnn12,cell-free assay,,,23.5 nM,remaining signal,22%
CNC(=O)c1cc(Oc2ccc(NC(=O)Nc3ccc(Cl)c(C(F)(F)F)c3)cc2)ccn1,enzyme activity,inhibitor,,10 µM,inhibition,56%
Cc1cc(NC(=O)c2cccc3cc(-c4cccc5[nH]nc(N)c45)ccc23)ccc1F,enzyme activity,inhibitor,,0.1 µM,activity vs control,73%
Cc1ccc(Nc2nccc(N(C)c3ccc4c(C)n(C)nc4c3)n2)cc1S(N)(=O)=O,enzyme activity,inhibitor,,10 µM,inhibition,28%
CC(C)(C)c1nc2c(s1)c1nc(N)ncc1c1ccc(NS(=O)(=O)c3c(F)cccc3F)c(F)c12,enzyme activity,inhibitor,radiometric,1 µM,remaining activity,99%
Cc1c(NC(=O)c2cc(C(N)=O)nc3cc(F)ccc23)c(C(F)(F)F)nn1Cc1ccc(C#N)cc1,cell-free assay,,competition with immobilised ligand,1 µM,remaining binding,99%
CC/C(=N\NC(=O)NCc1cccc(O)c1)c1ccc(O)c(C)c1O,enzyme activity,inhibitor,,0.1 µM,inhibition,0.3%
C[C@@H](c1cccc(C#N)c1)n1cc(Cl)cc(C(N)=O)c1=N,cell-free assay,,competition with immobilised ligand,1 µM,remaining binding,90%
COc1cc(Nc2cnc(C#N)c(O[C@H](C)CN(C)C)n2)ncc1-c1cnn(C)c1,enzyme activity,inhibitor,radiometric,1 µM,remaining activity,73%
CCS(=O)(=O)c1cc2cc(C[C@](O)(CC(C)(C)c3ccc(F)cc3C(N)=O)C(F)(F)F)[nH]c2cn1,cell-free assay,,competition with immobilised ligand,1 µM,remaining binding,100%
CC(C)(O)[C@H]1CC[C@H](Nc2ccc3ncc(-c4cccc(C(F)(F)F)c4)n3n2)CC1,enzyme activity,inhibitor,,1 µM,remaining activity,98.8%
